The source made the active and inactive calls. The rule behind the calls is not given here.

We go through 74 compounds from ChEMBL document CHEMBL1144492, “Novel T-type calcium channel blockers: dioxoquinazoline carboxamide derivatives” (Bioorg Med Chem, 2007).

Assay [1] deals with T1, Voltage-dependent T-type calcium channel subunit alpha-1G (Homo sapiens, UniProt O43497). As to the kind of experiment: Inhibition of T-type calcium channel Cav3.1 with alpha-1G subunit expressed in HEK293 cells at 100 uM by FDSS6000 assay. The class given is cell-based. In a few lines:
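HEK293 cells stably expressing α1G plus Kir2.1, grown in DMEM/10% FBS with geneticin and puromycin, plated at 4 × 10^4 cells/well and used next day. Loaded 60 min at room temperature with 5 µM fluo3/AM in Hepes-buffered saline, pH 7.4. Channels opened by depolarization with 70 mM KCl in buffer containing 10 mM CaCl2. Rise in intracellular Ca2+ read by fluorescence on FDSS6000.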

Assay [2] has as its target T1, Voltage-dependent T-type calcium channel subunit alpha-1G. The assay is described as follows: Inhibition of T-type calcium channel Cav3.1 with alpha-1G subunit by patch clamp assay. (In general: Patch clamp records ionic current or voltage across a cell membrane.)
Where [3] appears, read: 10 uM, in the assay text read “at 10 uM” for “at 100 uM”.

T1 sequence (O43497 whole entry): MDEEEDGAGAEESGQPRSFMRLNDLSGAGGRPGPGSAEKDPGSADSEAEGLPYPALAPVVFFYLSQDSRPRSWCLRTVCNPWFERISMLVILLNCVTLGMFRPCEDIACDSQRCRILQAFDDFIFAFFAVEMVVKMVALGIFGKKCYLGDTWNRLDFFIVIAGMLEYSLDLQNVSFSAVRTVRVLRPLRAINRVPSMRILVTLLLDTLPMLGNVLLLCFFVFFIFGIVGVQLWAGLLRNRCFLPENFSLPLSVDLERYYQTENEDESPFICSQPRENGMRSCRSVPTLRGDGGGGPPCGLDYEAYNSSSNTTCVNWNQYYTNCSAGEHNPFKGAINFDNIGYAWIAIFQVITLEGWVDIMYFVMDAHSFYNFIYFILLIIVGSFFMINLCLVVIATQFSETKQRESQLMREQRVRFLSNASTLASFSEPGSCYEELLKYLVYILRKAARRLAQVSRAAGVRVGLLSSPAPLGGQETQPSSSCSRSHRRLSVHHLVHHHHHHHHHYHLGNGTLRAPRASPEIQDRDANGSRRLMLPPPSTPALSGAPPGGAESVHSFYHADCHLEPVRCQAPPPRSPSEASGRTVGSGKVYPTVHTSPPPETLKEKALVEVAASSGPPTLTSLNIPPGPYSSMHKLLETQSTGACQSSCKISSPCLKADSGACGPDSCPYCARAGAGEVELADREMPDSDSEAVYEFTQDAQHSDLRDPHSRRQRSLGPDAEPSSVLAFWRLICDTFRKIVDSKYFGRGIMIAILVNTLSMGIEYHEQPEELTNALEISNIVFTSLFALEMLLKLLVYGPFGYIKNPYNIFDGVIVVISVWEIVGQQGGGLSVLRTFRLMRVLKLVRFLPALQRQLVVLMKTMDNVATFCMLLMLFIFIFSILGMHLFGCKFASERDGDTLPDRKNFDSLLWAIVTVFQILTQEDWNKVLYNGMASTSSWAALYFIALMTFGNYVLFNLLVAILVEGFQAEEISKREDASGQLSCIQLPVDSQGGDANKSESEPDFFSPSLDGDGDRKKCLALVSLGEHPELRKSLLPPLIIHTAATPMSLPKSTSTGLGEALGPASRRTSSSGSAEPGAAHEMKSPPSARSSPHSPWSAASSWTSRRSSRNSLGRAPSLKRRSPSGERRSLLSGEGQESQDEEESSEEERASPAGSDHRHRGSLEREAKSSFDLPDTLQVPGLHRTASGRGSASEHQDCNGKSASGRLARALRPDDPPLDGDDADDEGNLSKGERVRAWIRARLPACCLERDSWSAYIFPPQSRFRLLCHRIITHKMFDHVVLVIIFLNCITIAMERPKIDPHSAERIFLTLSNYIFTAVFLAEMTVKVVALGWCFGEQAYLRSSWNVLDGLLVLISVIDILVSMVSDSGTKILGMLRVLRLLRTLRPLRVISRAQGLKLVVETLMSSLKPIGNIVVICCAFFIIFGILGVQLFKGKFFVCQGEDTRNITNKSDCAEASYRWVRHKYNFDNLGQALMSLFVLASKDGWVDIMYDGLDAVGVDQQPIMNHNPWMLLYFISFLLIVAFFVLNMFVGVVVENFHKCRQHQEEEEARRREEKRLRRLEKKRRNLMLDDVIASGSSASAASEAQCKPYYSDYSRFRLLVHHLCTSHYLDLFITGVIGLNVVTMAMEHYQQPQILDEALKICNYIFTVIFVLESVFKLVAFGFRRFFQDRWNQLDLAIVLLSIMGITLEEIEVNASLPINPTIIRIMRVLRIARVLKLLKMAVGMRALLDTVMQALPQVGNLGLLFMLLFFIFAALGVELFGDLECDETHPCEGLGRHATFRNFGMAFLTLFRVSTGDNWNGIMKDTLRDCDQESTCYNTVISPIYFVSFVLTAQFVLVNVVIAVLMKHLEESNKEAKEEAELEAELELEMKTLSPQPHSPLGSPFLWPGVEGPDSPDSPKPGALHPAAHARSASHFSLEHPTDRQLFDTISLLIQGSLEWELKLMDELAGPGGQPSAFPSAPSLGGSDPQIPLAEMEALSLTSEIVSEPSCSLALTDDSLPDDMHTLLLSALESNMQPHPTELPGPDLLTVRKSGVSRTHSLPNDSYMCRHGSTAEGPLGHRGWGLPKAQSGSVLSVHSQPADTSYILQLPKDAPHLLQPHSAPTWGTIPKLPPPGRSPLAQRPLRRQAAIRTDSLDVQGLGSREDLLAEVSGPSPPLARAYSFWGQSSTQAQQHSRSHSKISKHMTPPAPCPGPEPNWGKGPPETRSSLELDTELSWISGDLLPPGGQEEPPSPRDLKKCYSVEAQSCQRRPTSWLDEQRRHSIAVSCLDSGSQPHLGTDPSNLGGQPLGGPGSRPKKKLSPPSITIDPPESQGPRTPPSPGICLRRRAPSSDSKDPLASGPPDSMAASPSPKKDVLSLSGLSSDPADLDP

Turning to `CCCn1c(=O)[nH]c2cc(C(=O)NCCN3CCCC3)ccc2c1=O`, the inhibition (commonly the drop in the measured response relative to a control, in per cent) in assay [1] (100 uM) was found to be 6.7%. Turning to `O=C(NCCCN1CCCC1)c1ccc2c(=O)n(Cc3ccccc3Cl)c(=O)[nH]c2c1`, in assay [1] (setting [3]), the inhibition is 6.2%. For `O=C(NCCN1CCCCC1)c1ccc2c(=O)n(Cc3cccc(F)c3)c(=O)[nH]c2c1`, the inhibition in assay [1] (100 uM) worked out at 64.6%. Besides, the IC50 (usually the concentration that gives 50% inhibition) in assay [2] stood at 16.9 µM. In the case of `COc1cccc(-n2c(=O)[nH]c3cc(C(=O)NCCCN4CCCCC4C)ccc3c2=O)c1` (centres undefined), the inhibition in assay [1] (100 uM) stood at 12.3%. Regarding `CN1CCN(CCCNC(=O)c2ccc3c(=O)n(Cc4ccccc4F)c(=O)[nH]c3c2)CC1`, the inhibition in assay [1] (100 uM) is 7.3%.

As to `O=C(NCCCN1CCCC1)c1ccc2c(=O)n(-c3cccc(F)c3)c(=O)[nH]c2c1`, the result in assay [1] (100 uM) was inactive. Take `CN1CCN(CCCNC(=O)c2ccc3c(=O)n(Cc4cccc(F)c4)c(=O)[nH]c3c2)CC1`: the inhibition in assay [1] (100 uM) is 8.3%. As to `CC1CCCCN1CCCNC(=O)c1ccc2c(=O)n(Cc3cccc(F)c3)c(=O)[nH]c2c1` (centres undefined), in assay [1] (100 uM), the inhibition was determined as 47.8%. Consider `COc1ccc(-n2c(=O)[nH]c3cc(C(=O)NCCCN4CCCCC4C)ccc3c2=O)cc1` (centres undefined), for which the inhibition in assay [1] (100 uM) worked out at 1.5%. With `O=C(NCCN1CCCCC1)c1ccc2c(=O)n(-c3cccc(F)c3)c(=O)[nH]c2c1`, the inhibition in assay [1] (100 uM) was found to be 3.4%. On the same count and under the same terms, with `COc1cccc(-n2c(=O)[nH]c3cc(C(=O)NCCN4CCCC4)ccc3c2=O)c1` the figure was 13.1%. With `COc1ccc(-n2c(=O)[nH]c3cc(C(=O)NCCCN4CCN(C)CC4)ccc3c2=O)cc1`, the result in assay [1] (100 uM) was inactive.

With `CCC1CCCCN1CCNC(=O)c1ccc2c(=O)n(Cc3ccc(Cl)cc3)c(=O)[nH]c2c1` (centres undefined), the IC50 in assay [2] was determined as 3.38 µM. `COc1cccc(Cn2c(=O)[nH]c3cc(C(=O)NCCCN4CCN(C)CC4)ccc3c2=O)c1`: the inhibition in assay [1] (100 uM) stood at 20.1%.

Regarding `O=C(NCCN1CCCCC1)c1ccc2c(=O)n(Cc3ccc(F)cc3)c(=O)[nH]c2c1`, in assay [1] (100 uM), the inhibition amounted to 65%. In addition, the IC50 in assay [2] was 9.23 µM. Consider `CC1CCCCN1CCCNC(=O)c1ccc2c(=O)n(Cc3ccccc3F)c(=O)[nH]c2c1` (centres undefined), for which the inhibition in assay [1] (100 uM) amounted to 13.9%.

As for `CN1CCN(CCCNC(=O)c2ccc3c(=O)n(-c4ccccc4F)c(=O)[nH]c3c2)CC1`, the inhibition in assay [1] (100 uM) was determined as 2.4%. For the compound `CCCn1c(=O)[nH]c2cc(C(=O)NCCN3CCCCC3)ccc2c1=O`, the inhibition in assay [1] (100 uM) came to 18%.

Regarding `O=C(NCCCN1CCOCC1)c1ccc2c(=O)n(Cc3ccc(F)cc3)c(=O)[nH]c2c1`, the outcome in assay [1] (100 uM) was inactive. Regarding `CCC1CCCCN1CCNC(=O)c1ccc2c(=O)n(Cc3ccc(OC)cc3)c(=O)[nH]c2c1` (centres undefined), the IC50 in assay [2] worked out at 5.97 µM. With `COc1ccc(Cn2c(=O)[nH]c3cc(C(=O)NCCN4CCOCC4)ccc3c2=O)cc1`, in assay [1] (100 uM), the outcome was inactive. Turning to `CCC1CCCCN1CCCNC(=O)c1ccc2c(=O)n(Cc3ccc(Cl)cc3)c(=O)[nH]c2c1` (centres undefined), in assay [2], the IC50 amounted to 1.52 µM. For the compound `O=C(NCCN1CCCC1)c1ccc2c(=O)n(Cc3ccc(Cl)cc3)c(=O)[nH]c2c1`, the IC50 in assay [2] amounted to 2.46 µM.

For `O=C(NCCN1CCCCC1)c1ccc2c(=O)n(C3CCCCC3)c(=O)[nH]c2c1`, the inhibition in assay [1] (100 uM) came out at 52.2%. Regarding `COc1ccc(-n2c(=O)[nH]c3cc(C(=O)NCCCN4CCCC4)ccc3c2=O)cc1`, the result in assay [1] (100 uM) was inactive. For `O=C(NCCCN1CCCC1)c1ccc2c(=O)n(Cc3cccc(F)c3)c(=O)[nH]c2c1`, the inhibition in assay [1] (100 uM) was 9.8%.

Regarding `CCCn1c(=O)[nH]c2cc(C(=O)NCCN3CCOCC3)ccc2c1=O`, the result in assay [1] (100 uM) was inactive. Turning to `COc1ccccc1Cn1c(=O)[nH]c2cc(C(=O)NCCCN3CCCCC3C)ccc2c1=O` (centres undefined), in assay [1] (100 uM), the inhibition came out at 12.7%. For the compound `COc1cccc(-n2c(=O)[nH]c3cc(C(=O)NCCCN4CCCC4)ccc3c2=O)c1`, the outcome in assay [1] (100 uM) was inactive. In the case of `COc1ccc(Cn2c(=O)[nH]c3cc(C(=O)NCCCN4CCOCC4)ccc3c2=O)cc1`, in assay [1] (100 uM), the inhibition turned out to be 36%. Turning to `O=C(NCCN1CCOCC1)c1ccc2c(=O)n(-c3cccc(F)c3)c(=O)[nH]c2c1`, the inhibition in assay [1] (100 uM) worked out at 3.8%.

Take `COc1cccc(Cn2c(=O)[nH]c3cc(C(=O)NCCN4CCCCC4)ccc3c2=O)c1`: the inhibition in assay [1] (100 uM) came out at 62.9%. As to `CC1CCCCN1CCCNC(=O)c1ccc2c(=O)n(Cc3ccc(Cl)cc3)c(=O)[nH]c2c1` (centres undefined), the IC50 in assay [2] was 3.72 µM.

For the compound `CN1CCN(CCCNC(=O)c2ccc3c(=O)n(C)c(=O)[nH]c3c2)CC1`, the inhibition in assay [1] (100 uM) amounted to 3.4%. For the compound `O=C(NCCCN1CCCCC1)c1ccc2c(=O)n(Cc3ccc(Cl)cc3)c(=O)[nH]c2c1`, in assay [2], the IC50 turned out to be 1.95 µM.

`CCC1CCCCN1CCCNC(=O)c1ccc2c(=O)n(Cc3ccccc3Cl)c(=O)[nH]c2c1` (centres undefined): the IC50 in assay [2] is 2.79 µM. Regarding `O=C(NCCN1CCCC1)c1ccc2c(=O)n(-c3cccc(F)c3)c(=O)[nH]c2c1`, the inhibition in assay [1] (100 uM) came out at 4.3%.

As to `O=C(NCCCN1CCOCC1)c1ccc2c(=O)n(-c3ccccc3F)c(=O)[nH]c2c1`, in assay [1] (100 uM), the inhibition was 2.8%. `COc1ccc(-n2c(=O)[nH]c3cc(C(=O)NCCN4CCCC4)ccc3c2=O)cc1`: the inhibition in assay [1] (100 uM) is 10.5%. Regarding `O=C(NCCCN1CCCC1)c1ccc2c(=O)n(Cc3ccc(F)cc3)c(=O)[nH]c2c1`, the inhibition in assay [1] (100 uM) is 34.2%. Same read-out and setting: with `COc1ccc(Cn2c(=O)[nH]c3cc(C(=O)NCCN4CCCC4)ccc3c2=O)cc1` the figure was 39.4%; with `COc1ccc(Cn2c(=O)[nH]c3cc(C(=O)NCCCN4CCCCC4C)ccc3c2=O)cc1` (centres undefined), 42.3%. With `O=C(NCCCN1CCOCC1)c1ccc2c(=O)n(C3CCCCC3)c(=O)[nH]c2c1`, the inhibition in assay [1] (100 uM) worked out at 36.3%. `COc1cccc(-n2c(=O)[nH]c3cc(C(=O)NCCN4CCCCC4)ccc3c2=O)c1`: in assay [1] (100 uM), the outcome was inactive. With `CC1CCCCN1CCCNC(=O)c1ccc2c(=O)n(C3CCCCC3)c(=O)[nH]c2c1` (centres undefined), in assay [1] (100 uM), the inhibition turned out to be 48.3%. Turning to `CN1CCN(CCCNC(=O)c2ccc3c(=O)n(Cc4ccc(F)cc4)c(=O)[nH]c3c2)CC1`, the inhibition in assay [1] (100 uM) turned out to be 25.5%. Consider `O=C(NCCN1CCCCC1)c1ccc2c(=O)n(Cc3ccc(Cl)cc3)c(=O)[nH]c2c1`, for which the IC50 in assay [2] was found to be 2.08 µM.

In the case of `Cn1c(=O)[nH]c2cc(C(=O)NCCN3CCCCC3)ccc2c1=O`, the inhibition in assay [1] (100 uM) was determined as 17.6%. In the case of `O=C(NCCCN1CCOCC1)c1ccc2c(=O)n(Cc3ccc(Cl)cc3)c(=O)[nH]c2c1`, the inhibition in assay [1] (setting [3]) was determined as 9.7%. On to `CCCn1c(=O)[nH]c2cc(C(=O)NCCCN3CCCCC3C)ccc2c1=O` (centres undefined), for which the inhibition in assay [1] (100 uM) came out at 12.5%.

For the compound `O=C(NCCN1CCCC1)c1ccc2c(=O)n(-c3ccccc3F)c(=O)[nH]c2c1`, the inhibition in assay [1] (100 uM) came to 6.5%. As for `O=C(NCCN1CCOCC1)c1ccc2c(=O)n(-c3ccc(F)cc3)c(=O)[nH]c2c1`, in assay [1] (100 uM), the result was inactive. Consider `CCCn1c(=O)[nH]c2cc(C(=O)NCCCN3CCOCC3)ccc2c1=O`, for which the inhibition in assay [1] (100 uM) is 9.2%.

Consider `CC1CCCCN1CCCNC(=O)c1ccc2c(=O)n(-c3cccc(F)c3)c(=O)[nH]c2c1` (centres undefined), for which the outcome in assay [1] (100 uM) was inactive.

Regarding `CCC1CCCCN1CCCNC(=O)c1ccc2c(=O)n(Cc3ccc(F)cc3)c(=O)[nH]c2c1` (centres undefined), the inhibition in assay [1] (100 uM) was found to be 68.3%. In addition, the IC50 in assay [2] stood at 3.31 µM. As to `O=C(NCCN1CCCC1)c1ccc2c(=O)n(Cc3ccc(F)cc3)c(=O)[nH]c2c1`, in assay [1] (100 uM), the inhibition was found to be 47.2%. `O=C(NCCN1CCCC1)c1ccc2c(=O)n(Cc3ccccc3F)c(=O)[nH]c2c1`: the inhibition in assay [1] (100 uM) was found to be 24.9%. In the case of `COc1cccc(Cn2c(=O)[nH]c3cc(C(=O)NCCCN4CCCC4)ccc3c2=O)c1`, the inhibition in assay [1] (100 uM) was found to be 13.2%. Still for that read-out and setting: the same measure for `O=C(NCCN1CCCCC1)c1ccc2c(=O)n(-c3ccccc3F)c(=O)[nH]c2c1`: 7.2%.

As to `Cn1c(=O)[nH]c2cc(C(=O)NCCN3CCCC3)ccc2c1=O`, in assay [1] (100 uM), the result was inactive. Turning to `CCC1CCCCN1CCNC(=O)c1ccc2c(=O)n(Cc3ccc(F)cc3)c(=O)[nH]c2c1` (centres undefined), the IC50 in assay [2] stood at 7.98 µM. `O=C(NCCN1CCCC1)c1ccc2c(=O)n(C3CCCCC3)c(=O)[nH]c2c1`: the inhibition in assay [1] (100 uM) is 57.7%. Besides, the IC50 in assay [2] was determined as 7.96 µM.

Consider `CC1CCCCN1CCCNC(=O)c1ccc2c(=O)n(C)c(=O)[nH]c2c1` (centres undefined), for which, in assay [1] (100 uM), the inhibition is 8.5%. For the compound `O=C(NCCN1CCCCC1)c1ccc2c(=O)n(-c3ccc(F)cc3)c(=O)[nH]c2c1`, in assay [1] (100 uM), the inhibition was found to be 12.5%. Take `COc1cccc(Cn2c(=O)[nH]c3cc(C(=O)NCCN4CCCC4)ccc3c2=O)c1`: in assay [1] (100 uM), the inhibition turned out to be 27.8%. Consider `CCC1CCCCN1CCCNC(=O)c1ccc2c(=O)n(Cc3ccc(Cl)cc3)c(=S)[nH]c2c1` (centres undefined), for which, in assay [2], the IC50 was 0.1 µM. Turning to `O=C(NCCCN1CCOCC1)c1ccc2c(=O)n(-c3ccc(F)cc3)c(=O)[nH]c2c1`, in assay [1] (100 uM), the inhibition came out at 9.2%. Still for that read-out and setting: with `COc1cccc(Cn2c(=O)[nH]c3cc(C(=O)NCCCN4CCOCC4)ccc3c2=O)c1` the figure was 28.9%. For `CC1CCCCN1CCCNC(=O)c1ccc2c(=O)n(Cc3ccc(F)cc3)c(=O)[nH]c2c1` (centres undefined), the inhibition in assay [1] (100 uM) came to 56.6%. For the same compound, in assay [2], the IC50 came to 4.63 µM. On to `O=C(NCCCN1CCOCC1)c1ccc2c(=O)n(-c3cccc(F)c3)c(=O)[nH]c2c1`, for which the inhibition in assay [1] (100 uM) was determined as 15.1%. `COc1ccccc1-n1c(=O)[nH]c2cc(C(=O)NCCCN3CCCC3)ccc2c1=O`: the inhibition in assay [1] (100 uM) amounted to 1.5%. `COc1cccc(Cn2c(=O)[nH]c3cc(C(=O)NCCCN4CCCCC4C)ccc3c2=O)c1` (centres undefined): in assay [1] (100 uM), the inhibition worked out at 36.9%. As for `CCCn1c(=O)[nH]c2cc(C(=O)NCCCN3CCN(C)CC3)ccc2c1=O`, the outcome in assay [1] (100 uM) was inactive.

In the case of `COc1ccc(Cn2c(=O)[nH]c3cc(C(=O)NCCCN4CCCC4)ccc3c2=O)cc1`, the inhibition in assay [1] (100 uM) is 26.8%.
